{"source": "ChEMBL document CHEMBL4602720", "about": "“Degradation versus Inhibition: Development of Proteolysis-Targeting Chimeras for Overcoming Statin-Induced Compensatory Upregulation of 3-Hydroxy-3-methylglutaryl Coenzyme A Reductase” (J Med Chem, 2020)", "key": {"[1]": {"biological_target": "T1, Protein cereblon/3-hydroxy-3-methylglutaryl-coenzyme A reductase (Cricetulus griseus) (UniProt P00347+G3H338)", "assay": "Protac activity at CRBN/HMGCR in Insig-1/Insig-2 deficient Chinese hamster SRD15 cells assessed as induction of HMGCR degradation at 1 uM preincubated for 16 hrs followed by addition of neddylation inhibitor MLN4924 and further incubated for 3 hrs by Western blot analysis", "outline": "(§1)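 SRD15 cells treated with 1 μM degrader for 16 h, then for 3 h with 10 μM MG132 or with MLN-4924 at the indicated concentrations. HMGCR by immunoblot.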"}, "[2]": {"biological_target": "T2, Protein cereblon/3-hydroxy-3-methylglutaryl-coenzyme A reductase (Homo sapiens) (UniProt P04035+Q96SW2)", "T2 sequence (Q96SW2 whole entry, looked up, one chain of several)": "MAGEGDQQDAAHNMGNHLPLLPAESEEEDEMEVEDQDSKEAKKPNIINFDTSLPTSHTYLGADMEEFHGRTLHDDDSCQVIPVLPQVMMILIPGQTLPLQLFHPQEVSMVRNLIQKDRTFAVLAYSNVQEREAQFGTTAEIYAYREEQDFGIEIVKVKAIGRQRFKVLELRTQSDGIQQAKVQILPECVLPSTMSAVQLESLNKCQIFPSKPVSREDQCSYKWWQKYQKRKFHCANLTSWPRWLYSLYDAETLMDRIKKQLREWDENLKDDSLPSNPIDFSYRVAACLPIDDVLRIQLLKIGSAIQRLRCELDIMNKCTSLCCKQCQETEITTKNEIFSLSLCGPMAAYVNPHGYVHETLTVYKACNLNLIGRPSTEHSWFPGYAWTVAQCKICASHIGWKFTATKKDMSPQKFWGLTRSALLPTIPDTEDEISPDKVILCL", "assay": "Protac activity at human Flag-tagged CRBN/Myc-tagged HMGCR expressed in HEK293T cells assessed as induction of HMGCR immunoprecipitation 1 uM preincubated for 16 hrs followed by pomalidomide addition addition and measured after 5 hrs by Western blot analysis", "format": "cell-based", "settings": "HEK-293T"}, "[3]": {"biological_target": "T1, Protein cereblon/3-hydroxy-3-methylglutaryl-coenzyme A reductase (Cricetulus griseus)", "assay": "Protac activity at CRBN/HMGCR in Insig-1/Insig-2 deficient Chinese hamster SRD15 cells assessed as HMGCR level at 1 uM after 16 hrs in presence of 0.1 uM atorvastatin by immunoblotting analysis (reference value: 1)"}, "[4]": {"biological_target": "T3, 3-hydroxy-3-methylglutaryl-coenzyme A reductase (Homo sapiens) (UniProt P04035)", "T3 sequence (whole entry)": "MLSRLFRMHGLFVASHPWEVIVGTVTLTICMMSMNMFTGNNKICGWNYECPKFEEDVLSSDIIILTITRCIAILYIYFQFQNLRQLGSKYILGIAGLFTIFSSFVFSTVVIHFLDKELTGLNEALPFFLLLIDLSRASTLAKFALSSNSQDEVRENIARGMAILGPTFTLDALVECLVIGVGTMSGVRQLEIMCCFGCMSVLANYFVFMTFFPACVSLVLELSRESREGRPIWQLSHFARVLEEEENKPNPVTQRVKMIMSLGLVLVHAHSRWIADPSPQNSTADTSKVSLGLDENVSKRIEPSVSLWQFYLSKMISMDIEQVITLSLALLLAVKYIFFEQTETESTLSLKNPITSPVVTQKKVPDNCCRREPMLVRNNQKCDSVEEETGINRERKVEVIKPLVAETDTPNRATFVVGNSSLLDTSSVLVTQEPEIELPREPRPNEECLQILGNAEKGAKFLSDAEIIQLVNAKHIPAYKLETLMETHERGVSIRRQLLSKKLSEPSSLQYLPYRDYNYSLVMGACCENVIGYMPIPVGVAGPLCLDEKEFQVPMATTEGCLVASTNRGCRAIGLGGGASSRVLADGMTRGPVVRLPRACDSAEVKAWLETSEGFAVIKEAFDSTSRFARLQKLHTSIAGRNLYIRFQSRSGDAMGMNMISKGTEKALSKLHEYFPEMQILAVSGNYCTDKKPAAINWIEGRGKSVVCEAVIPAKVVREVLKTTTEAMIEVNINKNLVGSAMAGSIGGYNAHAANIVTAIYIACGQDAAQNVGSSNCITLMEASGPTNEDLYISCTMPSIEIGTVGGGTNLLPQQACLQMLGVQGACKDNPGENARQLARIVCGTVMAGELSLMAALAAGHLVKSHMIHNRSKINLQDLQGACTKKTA", "assay": "Inhibition of GFP-labelled HMGCR (unknown origin) expressed in lentivirus Chinese hamster SRD15 cells assessed as reduction in cholesterol biosynthesis at 1 uM after 16 hrs by Hoechst staining based laser-scanning microscopic method", "format": "cell-based"}, "[5]": {"biological_target": "T1, Protein cereblon/3-hydroxy-3-methylglutaryl-coenzyme A reductase (Cricetulus griseus)", "assay": "Protac activity at CRBN/HMGCR in Insig-1/Insig-2 deficient Chinese hamster SRD15 cells assessed as HMGCR level at 3 uM after 16 hrs by immunoblotting analysis (reference value: 1)", "outline": "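Dose-response in SRD15 cells in Medium A with 5% FBS, 16 h treatment, DMSO final 0.1% or lower. RIPA lysates immunoblotted for HMGCR. HMGCR densitometry normalized to actin, with the DMSO group set to 1. Three repeats. DC50 is taken from a dose-response fit of the semi-quantitative blots, mean of 3 independent experiments.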"}, "[6]": {"biological_target": "T2, Protein cereblon/3-hydroxy-3-methylglutaryl-coenzyme A reductase (Homo sapiens)", "assay": "Protac activity at human Flag-tagged CRBN/Myc-tagged HMGCR expressed in HEK293T cells assessed as induction of HMGCR immunoprecipitation at 1 uM preincubated for 16 hrs followed by MG132 addition addition and measured after 5 hrs in presence of MG132 by Western blot analysis", "format": "cell-based", "settings": "HEK-293T"}, "[7]": {"biological_target": "T1, Protein cereblon/3-hydroxy-3-methylglutaryl-coenzyme A reductase (Cricetulus griseus)", "assay": "Protac activity at human Flag-tagged CRBN YW/AA mutant /T7-tagged HMGCR transfected in Insig-1/Insig-2 deficient Chinese hamster SRD15 cells assessed as induction of HMGCR degradation at 0.01 to 1 uM after 16 hrs by immunoblotting analysis"}, "[8]": {"biological_target": "T4, Thioredoxin domain-containing protein 11 (Homo sapiens) (UniProt Q6PKC3)", "T4 sequence (whole entry)": "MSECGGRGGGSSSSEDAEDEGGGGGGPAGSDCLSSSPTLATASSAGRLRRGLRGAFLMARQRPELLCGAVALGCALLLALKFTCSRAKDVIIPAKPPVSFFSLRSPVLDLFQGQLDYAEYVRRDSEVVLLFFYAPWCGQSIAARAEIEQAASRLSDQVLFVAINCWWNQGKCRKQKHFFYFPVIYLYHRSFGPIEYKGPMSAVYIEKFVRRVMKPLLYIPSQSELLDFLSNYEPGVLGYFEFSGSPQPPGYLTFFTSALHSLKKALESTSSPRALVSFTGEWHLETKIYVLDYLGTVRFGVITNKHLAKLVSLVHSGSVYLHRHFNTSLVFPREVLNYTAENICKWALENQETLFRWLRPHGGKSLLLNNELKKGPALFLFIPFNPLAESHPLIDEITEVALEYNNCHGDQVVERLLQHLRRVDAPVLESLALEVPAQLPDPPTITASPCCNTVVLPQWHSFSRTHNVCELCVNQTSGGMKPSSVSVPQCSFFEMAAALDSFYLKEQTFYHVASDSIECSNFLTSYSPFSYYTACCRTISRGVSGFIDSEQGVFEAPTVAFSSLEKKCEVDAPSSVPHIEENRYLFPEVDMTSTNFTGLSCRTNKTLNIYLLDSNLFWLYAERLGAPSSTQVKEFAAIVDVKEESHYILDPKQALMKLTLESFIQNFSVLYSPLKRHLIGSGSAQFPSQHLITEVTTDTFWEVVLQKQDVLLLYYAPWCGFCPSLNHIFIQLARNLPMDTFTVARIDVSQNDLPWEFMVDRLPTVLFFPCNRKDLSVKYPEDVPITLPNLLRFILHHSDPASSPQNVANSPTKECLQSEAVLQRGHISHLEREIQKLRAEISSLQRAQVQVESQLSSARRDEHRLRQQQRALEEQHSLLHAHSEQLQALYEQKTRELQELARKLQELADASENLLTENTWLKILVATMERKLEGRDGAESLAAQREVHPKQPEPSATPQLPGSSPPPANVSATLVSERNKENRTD", "assay": "Activation of TXNDC11 (unknown origin)"}, "[9]": {"biological_target": "T1, Protein cereblon/3-hydroxy-3-methylglutaryl-coenzyme A reductase (Cricetulus griseus)", "assay": "Protac activity at CRBN/HMGCR in Insig-1/Insig-2 deficient Chinese hamster SRD15 cells assessed as induction of HMGCR degradation at 1 uM preincubated for 16 hrs followed by addition of proteasome inhibitor MG132 and further incubated for 3 hrs by Western blot analysis", "outline": "as §1"}}, "note": "Calls of active or inactive are those of the source. The rule behind the calls is not given here."}
{"smiles": "CC(C)c1c(C(=O)Nc2ccccc2)c(-c2cccc(OCCCc3cn(CCOCCOCCOCCOCCNc4cccc5c4C(=O)N(C4CCC(=O)NC4=O)C5=O)nn3)c2)c(-c2ccc(F)cc2)n1CC[C@@H](O)C[C@@H](O)CC(=O)O", "note": "(some centres undefined)", "values": [{"measurement": "Activity", "setting": "[1]", "result": "inactive"}, {"measurement": "Activity", "setting": "[2]", "result": "inactive"}, {"measurement": "fold change (FC)", "setting": "[3]", "result": 0.9}, {"measurement": "inhibition", "setting": "[4]", "result": "Active"}, {"measurement": "fold change (FC)", "setting": "[5]", "result": 0.3}, {"measurement": "Activity", "setting": "[6]", "result": "Active"}, {"measurement": "Activity", "setting": "[7]", "result": "inactive"}, {"measurement": "fold change (FC)", "setting": "[8]", "result": 7}, {"measurement": "Activity", "setting": "[9]", "result": "inactive"}]}
